Assay results from ChEMBL document CHEMBL1141640, “Cyclic guanidines as dual 5-HT5A/5-HT7 receptor ligands: optimising brain penetration” (Bioorg Med Chem Lett, 2008).

Key:
[1] = molecular target: T1, 5-hydroxytryptamine receptor 5A (Homo sapiens, UniProt P47898); experiment: Binding affinity to human 5HT5A receptor
[2] = Distribution coefficient, log D of the compound; type: physicochemical; settings: octanol/water
Outline: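 Lipophilicity reported as log D at pH 7.4 (log D7.4), measured alongside the guanidine pKa.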

[3] = Dissociation constant, pKa of the compound; type: physicochemical
[4] = molecular target: T2, 5-hydroxytryptamine receptor 1A (Homo sapiens, UniProt P08908); experiment: Binding affinity to human 5HT1A receptor
T2 sequence (P08908 whole entry): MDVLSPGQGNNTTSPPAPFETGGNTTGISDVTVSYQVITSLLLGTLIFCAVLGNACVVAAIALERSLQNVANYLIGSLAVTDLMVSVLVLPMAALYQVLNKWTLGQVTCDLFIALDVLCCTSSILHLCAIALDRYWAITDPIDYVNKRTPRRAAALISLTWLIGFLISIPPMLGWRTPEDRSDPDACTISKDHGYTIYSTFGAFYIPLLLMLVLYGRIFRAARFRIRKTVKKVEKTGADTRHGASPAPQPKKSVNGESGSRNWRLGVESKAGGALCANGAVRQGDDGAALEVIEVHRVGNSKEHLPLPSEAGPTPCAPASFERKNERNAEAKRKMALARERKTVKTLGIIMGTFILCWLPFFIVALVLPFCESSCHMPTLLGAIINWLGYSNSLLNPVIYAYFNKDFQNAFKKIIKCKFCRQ

[5] = molecular target: 5-hydroxytryptamine receptor 7 (Homo sapiens, UniProt P34969); experiment: Binding affinity to human 5HT7 receptor
[6] = molecular target: 5-hydroxytryptamine receptor 5A (Rattus norvegicus, UniProt P35364); experiment: Binding affinity to rat 5HT5A receptor
[7] = molecular target: T3, 5-hydroxytryptamine receptor 2C (Homo sapiens, UniProt P28335); experiment: Binding affinity to human 5HT2C receptor
T3 sequence (P28335 whole entry): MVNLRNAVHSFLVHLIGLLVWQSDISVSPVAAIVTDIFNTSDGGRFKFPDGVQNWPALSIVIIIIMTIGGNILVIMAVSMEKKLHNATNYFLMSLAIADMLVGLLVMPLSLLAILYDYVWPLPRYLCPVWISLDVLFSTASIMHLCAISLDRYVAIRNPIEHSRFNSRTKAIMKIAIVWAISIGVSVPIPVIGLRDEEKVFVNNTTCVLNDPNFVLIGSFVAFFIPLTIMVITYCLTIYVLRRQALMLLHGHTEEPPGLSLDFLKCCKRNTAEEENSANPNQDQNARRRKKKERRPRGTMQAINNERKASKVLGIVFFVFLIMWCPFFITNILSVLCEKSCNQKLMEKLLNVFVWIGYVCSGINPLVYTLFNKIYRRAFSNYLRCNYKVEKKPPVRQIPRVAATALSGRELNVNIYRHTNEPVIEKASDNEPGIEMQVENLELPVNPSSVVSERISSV

[8] = molecular target: T4, 5-hydroxytryptamine receptor 1D (Homo sapiens, UniProt P28221); experiment: Binding affinity to human 5HT1D receptor
[9] = molecular target: 5-hydroxytryptamine receptor 6 (Homo sapiens, UniProt P50406); experiment: Binding affinity to human 5HT6 receptor
[10] = molecular target: 5-hydroxytryptamine receptor 2A (Homo sapiens, UniProt P28223); experiment: Binding affinity to human 5HT2A receptor
Histamine H1 receptor = Histamine H1 receptor (Homo sapiens, UniProt P35367); experiment: Binding affinity to histamine H1 receptor
[11] = Selectivity for human 5HT5A receptor over 5HT2A receptor
[12] = molecular target: T3, 5-hydroxytryptamine receptor 2C; experiment: Binding affinity to 5HT2C receptor
[13] = molecular target: T4, 5-hydroxytryptamine receptor 1D; experiment: Binding affinity to 5HT1D receptor
[14] = molecular target: T2, 5-hydroxytryptamine receptor 1A; experiment: Binding affinity to 5HT1A receptor
[15] = Selectivity for human 5HT5A receptor over 5HT3 receptor
[16] = Selectivity for human 5HT5A receptor over 5HT6 receptor
[17] = Clearance in mouse at 5 mg/kg, iv; type: ADME, organism-based; parameters: dose 5 mg/kg, route intravenous; settings: in vivo
[18] = Half life in mouse at 5 mg/kg, iv; type: ADME, organism-based; parameters: dose 5 mg/kg, route intravenous; settings: in vivo
[19] = Tmax in mouse at 10 mg/kg, po; type: ADME, organism-based; parameters: dose 10 mg/kg, route oral; settings: in vivo
[20] = Cmax in mouse at 10 mg/kg, po; type: ADME, organism-based; parameters: dose 10 mg/kg, route oral; settings: in vivo
[21] = Oral bioavailability in mouse at 10 mg/kg; type: ADME, organism-based; settings: in vivo
[22] = Volume of distribution at steady state in mouse at 5 mg/kg, iv; type: ADME, organism-based; parameters: dose 5 mg/kg, route intravenous; settings: in vivo, read-out: Vdss
[23] = molecular target: T1, 5-hydroxytryptamine receptor 5A; experiment: Antagonist activity at human 5HT5A receptor by [35S]GTP-gamma-S binding assay; type: functional; settings: read-out: pA2 (converted)
Outline: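 Functional antagonism at human 5-HT5A receptor measured by [35S]GTPγS binding; potency reported as pA2.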

[24] = Tmax in mouse at 6.6 mg/kg, po; type: ADME, organism-based; parameters: dose 6.6 mg/kg, route oral; settings: in vivo
[25] = Cmax in mouse at 6.6 mg/kg, po; type: ADME, organism-based; parameters: dose 6.6 mg/kg, route oral; settings: in vivo
[26] = Ratio of drug level in brain to plasma in mouse at 6.6 mg/kg, po; type: ADME, organism-based; parameters: dose 6.6 mg/kg, route oral
Outline: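 Mouse pharmacokinetic study with a single oral (po) dose of 6.6 mg/kg. Drug levels were measured in brain and in plasma, and the brain/plasma ratio was taken from these.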

Brain = experiment: Drug level in mouse brain at 6.6 mg/kg, po; type: ADME, organism-based; parameters: dose 6.6 mg/kg, route oral; settings: in vivo, read-out: Drug uptake
[27] = Oral bioavailability in mouse at 6.6 mg/kg; type: ADME, organism-based; settings: in vivo

T1 sequence (P47898 whole entry): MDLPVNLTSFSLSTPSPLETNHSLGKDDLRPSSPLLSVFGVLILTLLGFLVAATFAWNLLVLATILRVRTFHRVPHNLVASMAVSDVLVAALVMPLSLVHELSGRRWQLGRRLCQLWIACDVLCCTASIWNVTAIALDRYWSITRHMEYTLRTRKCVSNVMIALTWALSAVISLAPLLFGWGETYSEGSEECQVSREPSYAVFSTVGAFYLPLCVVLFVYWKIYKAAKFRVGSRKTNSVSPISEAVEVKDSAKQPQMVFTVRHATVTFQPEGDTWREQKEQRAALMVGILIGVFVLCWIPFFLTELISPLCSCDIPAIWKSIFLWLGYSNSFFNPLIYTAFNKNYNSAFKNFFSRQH
5-hydroxytryptamine receptor 7, sequence (P34969 whole entry): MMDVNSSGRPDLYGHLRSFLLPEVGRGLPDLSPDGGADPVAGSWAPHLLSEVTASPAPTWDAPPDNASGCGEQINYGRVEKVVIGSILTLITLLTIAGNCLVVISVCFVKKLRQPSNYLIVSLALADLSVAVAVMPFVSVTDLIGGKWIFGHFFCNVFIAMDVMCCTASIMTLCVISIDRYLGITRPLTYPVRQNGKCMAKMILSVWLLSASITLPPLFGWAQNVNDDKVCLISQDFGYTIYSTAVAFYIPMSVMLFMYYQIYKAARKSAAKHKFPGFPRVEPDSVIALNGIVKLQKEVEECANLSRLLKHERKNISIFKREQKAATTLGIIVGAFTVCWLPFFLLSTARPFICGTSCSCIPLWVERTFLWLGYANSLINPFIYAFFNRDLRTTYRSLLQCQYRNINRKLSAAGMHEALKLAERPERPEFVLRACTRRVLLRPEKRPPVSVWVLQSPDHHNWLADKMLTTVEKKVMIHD
T4 sequence (P28221 whole entry): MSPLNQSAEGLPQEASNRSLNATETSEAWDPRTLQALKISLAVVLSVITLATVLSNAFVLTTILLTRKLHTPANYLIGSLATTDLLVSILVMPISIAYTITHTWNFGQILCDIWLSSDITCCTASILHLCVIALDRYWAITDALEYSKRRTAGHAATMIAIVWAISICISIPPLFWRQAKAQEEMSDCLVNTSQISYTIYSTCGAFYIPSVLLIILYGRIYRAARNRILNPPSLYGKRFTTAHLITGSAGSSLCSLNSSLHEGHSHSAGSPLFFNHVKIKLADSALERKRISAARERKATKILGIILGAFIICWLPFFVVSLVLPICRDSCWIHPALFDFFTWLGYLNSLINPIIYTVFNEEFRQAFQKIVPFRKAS
5-hydroxytryptamine receptor 2A, sequence (P28223 whole entry): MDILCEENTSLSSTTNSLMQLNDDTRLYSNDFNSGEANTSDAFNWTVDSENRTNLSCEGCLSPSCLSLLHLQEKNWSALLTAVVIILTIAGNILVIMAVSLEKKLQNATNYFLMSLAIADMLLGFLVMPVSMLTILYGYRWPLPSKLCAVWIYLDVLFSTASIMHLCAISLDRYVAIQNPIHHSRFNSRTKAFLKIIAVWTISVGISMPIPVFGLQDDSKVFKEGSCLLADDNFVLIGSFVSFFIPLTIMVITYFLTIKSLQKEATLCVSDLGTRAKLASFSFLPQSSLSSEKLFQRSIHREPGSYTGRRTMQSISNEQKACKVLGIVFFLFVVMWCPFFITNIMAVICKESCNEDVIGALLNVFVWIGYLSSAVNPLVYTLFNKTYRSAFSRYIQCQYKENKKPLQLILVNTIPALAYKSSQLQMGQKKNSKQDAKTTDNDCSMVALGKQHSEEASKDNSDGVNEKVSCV
5-hydroxytryptamine receptor 5A (Rattus norvegicus, UniProt P35364), sequence (P35364 whole entry): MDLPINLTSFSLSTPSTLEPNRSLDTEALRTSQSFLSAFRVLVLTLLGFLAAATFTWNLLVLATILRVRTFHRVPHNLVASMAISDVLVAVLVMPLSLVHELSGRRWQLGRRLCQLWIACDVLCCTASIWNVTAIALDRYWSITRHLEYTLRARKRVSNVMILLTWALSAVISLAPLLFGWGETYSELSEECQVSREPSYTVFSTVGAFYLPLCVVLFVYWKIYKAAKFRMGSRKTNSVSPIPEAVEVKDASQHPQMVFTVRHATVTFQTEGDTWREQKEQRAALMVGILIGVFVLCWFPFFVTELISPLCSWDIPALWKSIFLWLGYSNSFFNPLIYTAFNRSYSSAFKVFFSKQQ
Histamine H1 receptor, sequence (P35367 whole entry): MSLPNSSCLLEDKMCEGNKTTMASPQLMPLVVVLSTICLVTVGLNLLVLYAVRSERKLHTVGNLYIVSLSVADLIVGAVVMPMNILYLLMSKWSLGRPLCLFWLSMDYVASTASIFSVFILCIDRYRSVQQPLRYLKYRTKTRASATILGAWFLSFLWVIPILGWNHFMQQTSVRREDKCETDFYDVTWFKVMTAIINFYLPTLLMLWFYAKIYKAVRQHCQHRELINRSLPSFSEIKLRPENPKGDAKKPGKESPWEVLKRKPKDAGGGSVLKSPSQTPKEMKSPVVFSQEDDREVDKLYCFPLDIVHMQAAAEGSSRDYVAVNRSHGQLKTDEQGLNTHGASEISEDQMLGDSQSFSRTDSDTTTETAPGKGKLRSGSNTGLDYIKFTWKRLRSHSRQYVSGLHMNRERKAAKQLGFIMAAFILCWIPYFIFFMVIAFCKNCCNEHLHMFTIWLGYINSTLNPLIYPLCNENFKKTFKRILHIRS
5-hydroxytryptamine receptor 6, sequence (P50406 whole entry): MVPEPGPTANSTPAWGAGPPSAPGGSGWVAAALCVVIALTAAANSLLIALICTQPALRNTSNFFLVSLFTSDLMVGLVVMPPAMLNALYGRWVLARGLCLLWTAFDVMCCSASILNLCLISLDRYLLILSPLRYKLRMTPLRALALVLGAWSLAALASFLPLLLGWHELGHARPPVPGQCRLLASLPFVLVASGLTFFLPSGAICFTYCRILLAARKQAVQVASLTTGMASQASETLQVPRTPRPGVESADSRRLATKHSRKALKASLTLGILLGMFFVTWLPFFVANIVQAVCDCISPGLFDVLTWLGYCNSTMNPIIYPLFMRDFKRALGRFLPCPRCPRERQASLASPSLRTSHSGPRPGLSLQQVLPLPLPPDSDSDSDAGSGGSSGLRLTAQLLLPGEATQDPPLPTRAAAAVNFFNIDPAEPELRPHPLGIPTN

Which results are given for `CC1NC(NCC(F)F)=Nc2ccccc21` (configuration not stated)?
Ki ([1]; read-out: Ki): 87 nM; logD [2]: -0.2; pKa [3]: 9.7

With `CC1NC(NCCC2CCCCC2)=Nc2ccccc21` (configuration not stated) as the compound, how does the Ki ([1]; read-out: Ki) read?
The Ki was 124 nM.

What about the logD [2] of the same compound?
The logD was 1.3.

Which results are given for `CC1NC(NC2CCCCN(C)C2=O)=Nc2ccccc21` (configuration not stated)?
Ki ([1]; read-out: Ki): 279 nM; logD [2]: -0.1

What does the source list for `C[C@@H]1NC(NCC(F)F)=Nc2cccc(Cl)c21`?
Ki ([1]; read-out: Ki): 6.8 nM; Ki [4]: 56 nM; Ki [5]: 24.8 nM; Ki [6]: 2.9 nM; Ki [7]: 352 nM; Ki [8]: 1440 nM; Ki [9]: 4480 nM; Ki [10]: 491 nM

Which Ki ([1]; read-out: Ki) does the source give for `CC1NC(NCC2COCCO2)=Nc2ccccc21` (configuration not stated) here?
Its Ki is 96 nM.

What about the logD [2] of the same compound?
Its logD is -0.8.

With `CC1NC(NCC(F)F)=Nc2ccc(Cl)c(Cl)c21` (configuration not stated) as the compound, how does the Ki (Histamine H1 receptor) read?
The Ki was 18.3 nM.

And the Selectivity ratio [11]?
Its Selectivity ratio is over 30.

And the logD [2]?
Its logD is 2.7.

What about the Ki [12] of the same compound?
Its Ki is 162 nM.

And the Ki [13]?
Its Ki is 630 nM.

And the pKa [3]?
Its pKa is 8.5.

What about the Ki [5] of the same compound?
Its Ki is 23.3 nM.

And the Ki [14]?
Its Ki is 124 nM.

And the Selectivity ratio [15]?
The Selectivity ratio was over 30.

And the Selectivity ratio [16]?
Its Selectivity ratio is over 30.

What does the source list for `CNC1=Nc2ccccc2C(C)N1` (configuration not stated)?
Ki ([1]; read-out: Ki): 103 nM; logD [2]: -0.6; pKa [3]: 10.6

Which results are given for `CC1NC(NCC2COc3ccccc3O2)=Nc2ccccc21` (configuration not stated)?
Ki ([1]; read-out: Ki): 37 nM; logD [2]: 1

Which Ki ([1]; read-out: Ki) does the source give for `CCOCCCNC1=Nc2ccccc2C(C)N1` (configuration not stated) here?
Its Ki is 176 nM.

And the logD [2]?
Its logD is -0.3.

With `CCNC1=Nc2ccccc2C(C)N1` (configuration not stated) as the compound, how does the Ki ([1]; read-out: Ki) read?
Its Ki is 196 nM.

What about the logD [2] of the same compound?
The logD was -0.9.

What about the pKa [3] of the same compound?
Its pKa is 10.8.

For `CCCOCCNC1=Nc2ccccc2C(C)N1` (configuration not stated), which Ki ([1]; read-out: Ki) is on record?
Its Ki is 241 nM.

What about the logD [2] of the same compound?
Its logD is 0.1.

With `CC1NC(N)=Nc2cccc(Cl)c21` (configuration not stated) as the compound, how does the Ki ([1]; read-out: Log Ki (converted)) read?
The Ki was 5.01 nM.

What about the clearance [17] of the same compound?
The clearance was 30 mL/min/kg.

What about the logD [2] of the same compound?
Its logD is 0.

And the pKa [3]?
Its pKa is 9.9.

What about the half-life [18] of the same compound?
Its half-life is 4 h.

What about the Tmax [19] of the same compound?
Its Tmax is 0.75 h.

And the Cmax [20]?
The Cmax was 660 ng/mL.

And the bioavailability [21]?
The bioavailability was 59%.

What about the Vd [22] of the same compound?
Its Vd is 9 L/kg.

And the Kb [23]?
The Kb was 3.16 nM.

Which Ki ([1]; read-out: Ki) does the source give for `CC1NC(NCC(F)F)=Nc2c(Cl)ccc(Cl)c21` (configuration not stated) here?
Its Ki is 33.4 nM.

And the Selectivity ratio [11]?
Its Selectivity ratio is over 30.

What about the logD [2] of the same compound?
The logD was 3.

And the Ki [12]?
The Ki was 675 nM.

And the Ki [13]?
Its Ki is over 10000 nM.

And the pKa [3]?
The pKa was 7.8.

And the Ki [5]?
Its Ki is 366 nM.

What about the Ki [14] of the same compound?
Its Ki is 87 nM.

And the Selectivity ratio [15]?
The Selectivity ratio was over 30.

What about the Selectivity ratio [16] of the same compound?
The Selectivity ratio was over 30.

What does the source list for `CC1NC(NCC(F)F)=Nc2cccc(Cl)c21` (configuration not stated)?
clearance [17]: 31 mL/min/kg; Tmax [24]: 0.25 h; Selectivity ratio [11]: > 30; logD [2]: 1.5; Ki [12]: 401 nM; Cmax [25]: 740 ng/mL; Ki [13]: 1370 nM; Kp [26]: 4; pKa [3]: 8.9; half-life [18]: 1.4 h; concentration (Brain): > 1000 nM; Ki [5]: 33.3 nM; Ki [14]: 85 nM; Vd [22]: 3.6 L/kg; bioavailability [27]: 36%; Kb [23]: 38.9 nM; Selectivity ratio [15]: > 30; Selectivity ratio [16]: > 30
